One test has as its target T1, Adenosine receptor A1 (Homo sapiens, UniProt P30542).
T1 sequence (P30542 whole entry): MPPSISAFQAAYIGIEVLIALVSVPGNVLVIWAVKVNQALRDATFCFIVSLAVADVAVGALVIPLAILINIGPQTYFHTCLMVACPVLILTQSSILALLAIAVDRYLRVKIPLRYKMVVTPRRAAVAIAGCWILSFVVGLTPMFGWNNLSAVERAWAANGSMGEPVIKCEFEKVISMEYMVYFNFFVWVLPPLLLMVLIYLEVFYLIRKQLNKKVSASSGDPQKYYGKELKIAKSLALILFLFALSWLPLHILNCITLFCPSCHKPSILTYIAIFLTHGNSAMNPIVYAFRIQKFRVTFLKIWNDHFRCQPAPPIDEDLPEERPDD
Description: Displacement of [3H]CCPA from human recombinant adenosine A1 receptor expressed in CHO cells. The format is cell-based.

The next test has as its target T2, Adenosine receptor A3 (Homo sapiens, UniProt P0DMS8).
T2 sequence (P0DMS8 whole entry): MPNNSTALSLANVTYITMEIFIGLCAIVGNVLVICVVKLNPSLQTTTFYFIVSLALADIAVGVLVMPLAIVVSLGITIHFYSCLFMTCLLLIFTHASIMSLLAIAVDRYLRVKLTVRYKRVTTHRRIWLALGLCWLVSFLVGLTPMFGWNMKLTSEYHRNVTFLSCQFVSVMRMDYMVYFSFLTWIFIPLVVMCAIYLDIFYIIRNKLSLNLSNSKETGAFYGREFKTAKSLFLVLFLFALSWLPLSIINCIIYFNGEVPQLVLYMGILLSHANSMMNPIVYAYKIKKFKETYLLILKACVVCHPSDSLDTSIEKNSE
The test can be described thus: Displacement of [3H]NECA from human recombinant adenosine A3 receptor expressed in CHO cells. The format is cell-based. A digest of the protocol:
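[3H]NECA used at 10 nM as radioligand in competition experiments, stably transfected CHO cells. Nonspecific binding defined with 1 mM theophylline. Ki from nonlinear curve fitting.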

The target in test [1] is T3, Adenosine receptor A3 (Homo sapiens) (UniProt P0DMS8).
T3 sequence (whole entry): T2 sequence (P0DMS8 whole entry)
The test can be described thus: Activity at human adenosine A3 receptor assessed as inhibition of forskolin-stimulated cAMP production in CHO cells. The format is functional, cell-based. Set-up: concentration or dose not given beside the values.

The target in the next test is Adenosine receptor A2a (Homo sapiens, UniProt P29274). The test can be described thus: Displacement of [3H]NECA from human recombinant adenosine A2A receptor expressed in CHO cells. The format is cell-based. The essentials: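 Competition binding with [3H]NECA at 30 nM on stably transfected CHO cells. Nonspecific binding defined with 1 mM theophylline. Dissociation constants (Ki) obtained by nonlinear curve fitting.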
Chain of Adenosine receptor A2a (P29274 whole entry): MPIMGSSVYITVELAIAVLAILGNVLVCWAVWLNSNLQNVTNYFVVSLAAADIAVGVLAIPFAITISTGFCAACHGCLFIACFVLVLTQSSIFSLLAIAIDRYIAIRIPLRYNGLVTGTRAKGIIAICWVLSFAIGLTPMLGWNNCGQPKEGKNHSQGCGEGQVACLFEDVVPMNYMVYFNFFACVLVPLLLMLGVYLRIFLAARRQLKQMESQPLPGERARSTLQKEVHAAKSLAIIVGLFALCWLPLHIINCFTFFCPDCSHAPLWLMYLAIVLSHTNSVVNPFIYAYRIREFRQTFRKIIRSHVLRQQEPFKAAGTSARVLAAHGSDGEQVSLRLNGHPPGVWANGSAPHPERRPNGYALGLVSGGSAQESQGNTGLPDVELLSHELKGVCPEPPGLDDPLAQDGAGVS

Test [2] concerns the target Adenosine receptors; A1 & A3 (Homo sapiens) (UniProt P30542+P0DMS8). The test can be described thus: Selectivity for human adenosine A3 receptor over human adenosine A1 receptor. The format is protein assay.
The target in test [3] is Adenosine receptors; A2a & A3 (Homo sapiens) (UniProt P0DMS8+P29274). The test can be described thus: Selectivity for human adenosine A3 receptor over human adenosine A2A receptor. The format is protein assay.

The text below walks through data of ChEMBL document CHEMBL1142938 (J Med Chem, 2007).

Molecules are shown by their SMILES.

With `CCNC(=O)[C@H]1O[C@@H](n2cnc3c(NOC)nc(C#Cc4ccccc4)nc32)[C@H](O)[C@@H]1O`, the results for the Ki on Adenosine receptor A1 and on Adenosine receptor A3 were 1.88 µM and 0.0035 µM, respectively. The Activity in test [1] amounted to 35%.
`CNC(=O)[C@H]1O[C@@H](n2cnc3c(NOC)nc(C#Cc4ccccn4)nc32)[C@H](O)[C@@H]1O`: the values for the Ki at Adenosine receptor A1, on Adenosine receptor A2a and on Adenosine receptor A3 were 3.99 µM, 18 µM and 0.0011 µM, respectively. Further, the figures for the Ratio Ki in test [2] and in test [3] were 3600 and 16400, respectively. Moreover, the Activity in test [1] is 34%.
Consider `CNC(=O)[C@H]1O[C@@H](n2cnc3c(NOC)nc(C#Cc4ccc(C(C)=O)cc4)nc32)[C@H](O)[C@@H]1O`, for which the results for the Ki at Adenosine receptor A1, at Adenosine receptor A2a and on Adenosine receptor A3 were 53.8 µM, 10.4 µM and 0.0025 µM, respectively. Also, the results for the Ratio Ki in test [2] and in test [3] were 21500 and 4200, respectively. Besides, the Activity in test [1] worked out at 41%.
As for `CNC(=O)[C@H]1O[C@@H](n2cnc3c(NOC)nc(C#Cc4ccccc4)nc32)[C@H](O)[C@@H]1O`, the Ki was 9.14 µM at Adenosine receptor A1, 16.3 µM at Adenosine receptor A2a and 0.0019 µM on Adenosine receptor A3. The Ratio Ki was determined as 4800 in test [2] and 8600 in test [3]. The Activity in test [1] was found to be 38%.
On to `CONc1nc(C#Cc2ccc(C(C)=O)cc2)nc2c1ncn2[C@@H]1O[C@H](CO)[C@@H](O)[C@H]1O`, for which the Ki on Adenosine receptor A1 was determined as 1.28 µM; on Adenosine receptor A2a, 2.68 µM; at Adenosine receptor A3, 0.003 µM. For the same compound, the Ratio Ki in test [2] stood at 427; in test [3], 893. For the same compound, in test [1], the Activity worked out at 81%.
With `CONc1nc(C#Cc2ccc(CC#N)cc2)nc2c1ncn2[C@@H]1O[C@H](CO)[C@@H](O)[C@H]1O`, the Ki at Adenosine receptor A1 is 0.766 µM; on Adenosine receptor A2a, 3.08 µM; at Adenosine receptor A3, 0.0037 µM. Also, the Ratio Ki in test [2] is 207; in test [3], 832.
On to `CONc1nc(C#Cc2ccccn2)nc2c1ncn2[C@@H]1O[C@H](CO)[C@@H](O)[C@H]1O`, for which the Ki worked out at 0.437 µM at Adenosine receptor A1, 2.96 µM on Adenosine receptor A2a and 0.0023 µM on Adenosine receptor A3. Moreover, the Ratio Ki in test [2] turned out to be 190; in test [3] it was 1300. The Activity in test [1] came to 94%.
For `CONc1nc(C#Cc2ccccc2)nc2c1ncn2[C@@H]1O[C@@H](CO)[C@@H](O)[C@H]1O`, the Ki at Adenosine receptor A1 was 1.21 µM; at Adenosine receptor A2a it was 4.29 µM; on Adenosine receptor A3, 0.0038 µM. In addition, the Ratio Ki in test [2] was 318; in test [3], 1100. For the same compound, the Activity in test [1] worked out at 81%.
